Assay results reported in article PMC2638642 (Toxicological Sciences, 2008).

Columns and labels:
[1] = system: BALB/c mice; assay: Histopathology, 7-day toxicity study; type: in vivo
[2] = after iv administration in human; ref Palmer-Toy, 2000; Rybak, 2006; cited from earlier work
[3] = system: BALB/c mice; assay: Serum clinical chemistry, 7-day toxicity study; type: in vivo; settings: for BUN change: 3 mice per group
Procedure, shortened: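 Groups of six female BALB/c mice were dosed iv or ip with the test compound at 50, 200 or 400 mg/kg once daily for 7 days; controls got 0.9% saline by the same route. Retro-orbital blood was taken from three randomly selected mice per group on day 3 (before the third dose) and day 8 (before sacrifice). Serum BUN, ALP and GGT were measured by an outside veterinary laboratory.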

[4] = Toxicokinetic; type: in vivo, BALB/c mice
Procedure, shortened: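 Female BALB/c mice (12/group) got vancomycin iv or ip at 50, 200 or 400 mg/kg. Retro-orbital EDTA plasma came from three mice per time point, 0.083–24 h after doses 1 and 7. Plasma went through SPE with a tinidazole internal standard, eluted in acetonitrile:KH2PO4 pH 4, then gradient LC; calibration by 1/y-weighted regression of peak-area ratio. Noncompartmental analysis; F = (AUCip/AUCiv)×(Doseiv/Doseip).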

[5] = high-dose treatment, day 8, serum

SMILES: CN[C@H](CC(C)C)C(=O)N[C@H]1C(=O)N[C@@H](CC(N)=O)C(=O)N[C@H]2C(=O)N[C@H]3C(=O)N[C@H](C(=O)N[C@H](C(=O)O)c4cc(O)cc(O)c4-c4cc3ccc4O)[C@H](O)c3ccc(c(Cl)c3)Oc3cc2cc(c3O[C@@H]2O[C@H](CO)[C@@H](O)[C@H](O)[C@H]2O[C@H]2C[C@](C)(N)[C@H](O)[C@H](C)O2)Oc2ccc(cc2Cl)[C@H]1O [vancomycin]
- primary histopathological finding in kidneys ([1]; 400 mg/kg/day either iv or ip x7, day 8, H&E): proximal tubular necrosis
- inflammatory cell infiltration into the affected renal tissue ([1]; 400 mg/kg/day iv or ip x7, day 8, H&E): minimal
- signs of toxicity in clinical chemistry and histopathology assessments ([1]; iv-200 (200 mg/kg/day iv x7)): did not exhibit signs of toxicity
- Cmax in human (also therapeutic range) [2]: 20000 to 50000 ng/mL
- CRE (serum creatinine) levels ([3]; 50, 200, 400 mg/kg/day iv or ip x7): not significantly affected
- BUN change ([3]; high-dose (400 mg/kg/day x7) ip, day 8, serum): trend toward increased BUN values
- BUN change ([3]; high-dose (400 mg/kg/day x7) iv, day 8, serum): statistically significant increase
- alkaline phosphatase (ALP) [3, 5]: affected
- gamma-glutamyl transferase (GGT) [3, 5]: affected
- AUC^0→∞ after iv relative to ip administration (iv higher) ([4]; BALB/c mice, 200 mg/kg): 1.7 fold
- difference in Cmax value between iv and ip administration (iv higher) ([4]; BALB/c mice, 200 mg/kg, after seven doses): 3.4 fold
- clinical condition of animals in TK study ([4]; iv high-dose group (400 mg/kg), some animals): moribund or dead
